Apaf-1 act: activates human Apaf-1 apoptosome; O14727; Apaf-1 apoptosome caspase-3 activation, DEVD-Rh110 fluorescence; hits give low values; activity change, negative = activation, % at 20 µM; 330,000 compounds, 0.31% hits;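 active = activity change at or below -40% at 20 µM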
Target sequence (O14727 whole entry, looked up): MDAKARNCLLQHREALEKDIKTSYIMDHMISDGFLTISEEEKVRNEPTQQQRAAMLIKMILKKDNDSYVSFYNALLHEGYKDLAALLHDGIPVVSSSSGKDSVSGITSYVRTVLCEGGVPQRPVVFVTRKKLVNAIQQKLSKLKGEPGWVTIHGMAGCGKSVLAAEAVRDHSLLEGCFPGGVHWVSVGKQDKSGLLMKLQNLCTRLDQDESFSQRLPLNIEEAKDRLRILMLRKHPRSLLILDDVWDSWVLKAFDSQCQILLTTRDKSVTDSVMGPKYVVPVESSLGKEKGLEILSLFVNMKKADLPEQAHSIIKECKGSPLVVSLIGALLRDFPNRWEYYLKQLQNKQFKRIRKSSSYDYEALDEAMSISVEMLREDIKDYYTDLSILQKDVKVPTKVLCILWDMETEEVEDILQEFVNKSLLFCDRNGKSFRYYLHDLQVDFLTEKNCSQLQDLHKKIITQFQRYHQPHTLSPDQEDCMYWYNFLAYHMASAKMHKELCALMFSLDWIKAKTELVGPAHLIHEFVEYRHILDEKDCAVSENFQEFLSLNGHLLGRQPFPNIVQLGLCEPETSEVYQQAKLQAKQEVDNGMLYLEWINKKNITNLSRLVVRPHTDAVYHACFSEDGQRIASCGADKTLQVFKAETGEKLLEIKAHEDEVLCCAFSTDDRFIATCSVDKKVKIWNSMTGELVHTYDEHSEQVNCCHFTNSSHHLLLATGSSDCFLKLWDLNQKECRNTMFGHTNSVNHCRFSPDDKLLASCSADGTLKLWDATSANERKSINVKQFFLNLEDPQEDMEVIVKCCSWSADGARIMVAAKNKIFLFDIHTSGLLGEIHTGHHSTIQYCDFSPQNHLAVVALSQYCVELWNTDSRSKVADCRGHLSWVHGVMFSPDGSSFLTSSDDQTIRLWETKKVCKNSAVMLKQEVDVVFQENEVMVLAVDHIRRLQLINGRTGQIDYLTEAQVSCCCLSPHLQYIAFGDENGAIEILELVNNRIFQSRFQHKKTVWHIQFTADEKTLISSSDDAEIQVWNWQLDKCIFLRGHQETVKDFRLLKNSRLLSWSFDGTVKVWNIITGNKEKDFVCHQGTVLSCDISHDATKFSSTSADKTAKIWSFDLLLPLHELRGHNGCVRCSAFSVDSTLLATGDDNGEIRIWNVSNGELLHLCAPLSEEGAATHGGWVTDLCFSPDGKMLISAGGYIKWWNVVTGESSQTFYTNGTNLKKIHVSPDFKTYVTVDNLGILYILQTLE
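Schedule: 30 min preincubation, 50 min reaction, room temperature / System: biochemical Apaf-1 apoptosome reconstitution / Medium: 20 mM HEPES pH 7.5 with CHAPS, BSA / Evaluation: Caspase-3 cleavage activity downstream of Apaf-1 activation / Detection: Caspase-3-released Rh110 fluorescence, 540 nm emission, 480 nm excitation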
Rh110 interf act: counter-screen for Apaf-1 activators: fluorescence interference; shares compounds with Apaf-1 act; Rh110 fluorescence interference, quenched caspase reaction, Ex480/Em540; fluorescence interference (activity change), % at 20 µM, hits read low; 980 tested, under 10 active;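 active = mean activity change at or below -40% when tested at 20 µM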
Apaf-1 act conf: confirmation of human Apaf-1 activators. activity change, negative = activation, % at 20 µM. reconstituted apoptosome caspase-3 activity, DEVD-Rh110 fluorescence; hits give low values. 980 compounds, 5% hits. shares compounds with Apaf-1 act;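 active = mean activity change at or below -40%, meaning activation of 40% or more, at 20 µM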
Apaf1 act interf: counter-screen for Apaf-1 activators: fluorescence interference, dose response; shares compounds with Apaf-1 act; fluorescence interference counterscreen, Apaf-1 activator assay; EC50, µM; 55 tested, under 10 active; call rule not given here
Numbers without * were called inactive; . = not tested or not shown. These entries were drawn from the full list.

SMILES | Apaf-1 act | Rh110 interf act | Apaf-1 act conf | others
CCCCCn1c(N2CCC(Cc3ccccc3)CC2)nc2c1c(=O)[nH]c(=O)n2C | 46 | . | .
O=C(O)CCNc1cc(N2CCN(C(=O)c3ccco3)CC2)c2noc3c2c1C(=O)c1ccccc1-3 | 81 | . | .
COc1ccc2c(c1)Cc1sc(NC(C)=O)nc1-2 | 73 | . | .
Cc1ccc(-c2ccc(/C=N\NC(=O)C3C(=O)NCC3c3ccccc3)o2)cc1Cl (centres undefined) | 43 | . | .
O=C(Nc1ccccc1O)c1ccc2c(c1)C(=O)N(Cc1ccco1)C2=O | -93* | -9 | 5
COc1cc(S(=O)(=O)Nc2ccccc2)ccc1NC=O | -49* | -3 | 11
COc1cccc(-c2cc(C(=O)N3CCN(c4ccc(F)cc4)CC3)no2)c1 | -69* | -1 | 16
CN(C)c1ccc2nc3ccc(=[N+](C)C)cc-3sc2c1 | 64 | . | .
Cc1ccc(N=Cc2cccc(O)c2O)c(C)c1 | 93 | . | .
Nc1cc(S(=O)(=O)O)cc([N+](=O)[O-])c1O | -110* | -5 | 4
O=C(NCCO)c1ccc2nc(-c3ccco3)c(-c3ccco3)nc2c1 | 78 | . | .
CC(C)(C)C(=O)[C@@H]1[C@@H]2C(=O)N(c3ccc4c(c3)OCCO4)C(=O)[C@@H]2C2c3ccccc3C=CN21 (some centres undefined) | 62 | . | .
CCc1ccc(S(=O)(=O)/N=C2\C=CC(=O)c3ccccc32)cc1 | 55 | . | .
CCCCCCc1cc2cc(-c3nnc(-c4ccccc4O)o3)c(=O)oc2cc1O | -140* | 10 | -43* | Apaf1 act interf=>100
CC(C)COCC(CN(Cc1ccccc1)c1ccccc1)N1CCCC1 (centres undefined) | 49 | . | .
CCC(C)(C)C1CCc2c(sc(N)c2C(N)=O)C1 (centres undefined) | -48* | 4 | 20
Cc1cccc(CNc2ncnc3ccc(-c4ccc5c(c4)OCCO5)cc23)c1 | 42 | . | .
Cn1c(=O)[nH]c(=O)c2c1nc(Br)n2CC(O)COc1ccccc1 (centres undefined) | -50* | -3 | 13
Cc1c(N=Cc2cc3c(cc2[N+](=O)[O-])OCO3)cccc1[N+](=O)[O-] | 44 | . | .
CC[C@@H](C)[C@@H]1CN([C@@H](CN2CCC[C@H]2CN2C(N)=NC[C@H]2C(C)C)C(C)C)C(=N)N1CCCC1CCCC1 | 40 | . | .
Cc1cccc(C)c1NC(=O)CN(C)C(=O)c1ccccc1SCC(=O)N1CCCC1 | 42 | . | .
N#Cc1c(/N=C/c2ccco2)sc2c1CCCCC2 | -169* | 1 | 22
CCC(CO)Oc1cc(NCc2ccccc2OC)c2ncn(C(C)C)c2c1 (centres undefined) | 61 | . | .
O=C(NC1CC1)c1ccc(CS(=O)c2ccccc2)o1 (centres undefined) | -97* | 3 | 9
COc1ccccc1-c1oc2ccccc2c1C#CC1(N)CCCCC1 | 68 | . | .
SMILES | Apaf-1 act | Rh110 interf act | Apaf-1 act conf | others
CCC1CCCCN1C(=O)COc1ccc(N(C)S(=O)(=O)c2ccc(C)cc2)cc1 (centres undefined) | 51 | . | .
NCCCS(=O)(=O)O | -4 | . | .
Cc1ccc(-c2cc(C(=O)NCCCN3CCOCC3)c3ccc(Cl)c(C)c3n2)cc1 | 55 | . | .
O=C(CSc1nnc(-c2ccncc2)n1CCc1ccccc1)N1CCCC1 | -263* | 5 | 15
CCCCCc1cc(=O)oc2c(C(CCN3CCCC3)c3ccc(N(C)C)cc3)c(OC)cc(OC)c12 (centres undefined) | 45 | . | .
CCc1nc2ccc(C(=O)N3CCN(c4ccccc4)CC3)cc2nc1CC | -505* | 4 | 12
O=C(Nc1ccc2nc(-c3ccco3)c(-c3ccco3)nc2c1)NC1CC1 | 47 | . | .
COc1ccc(NC(=O)CCl)cn1 | 67 | . | .
Cc1cc(SCC(=O)N/N=C/c2ccc(O)c(O)c2O)c(C)cc1Br | 49 | . | .
O=C(N/N=C/c1ccc(O)c2ncccc12)c1cccc(Br)c1 | -68* | -1 | -4
CCCCc1c(C)c(C#N)c2[nH]c3ccccc3n2c1=O | 45 | . | .
CCN(Cc1ccccc1)S(=O)(=O)c1ccc(C(=O)N(CCCN(C)C)c2nc3cc4c(cc3s2)OCCO4)cc1 | 41 | . | .
COc1ccc(C(CNC(=O)c2cccn2C)N2CCOCC2)cc1 (centres undefined) | 47 | . | .
OCCN1CCN(CCCN2c3ccccc3Sc3ccc(C(F)(F)F)cc32)CC1 | 48 | . | .
O=[N+]([O-])c1cc([N+](=O)[O-])c2nonc2c1Nc1ccc(O)cc1 | 74 | . | .
Cc1cccc(OCC(O)Cn2c(=N)n(Cc3ccccc3)c3ccccc32)c1 (centres undefined) | 58 | . | .
CCCCC(CC)CN1C(=O)/C(=C/c2ccncc2)SC1=S (centres undefined) | 42 | . | .
CCOC(=O)C1CCN(S(=O)(=O)c2ccc3c4c2CC(=O)N4CC(C)S3)CC1 (centres undefined) | 44 | . | .
OCC1(Cc2ccccc2)CCN(Cc2ccc(-c3ccco3)cc2)CC1 | -82* | -1 | 5
CCOC(=O)CCC(=O)NNC(=O)COc1ccc(C(C)C)cc1Br | -108* | -9 | 9
CC(=O)Nc1ccc(NC(=O)C2CCCN2C(=O)Nc2ccc(F)cc2)cc1 (centres undefined) | -208* | 4 | 15
C/C=C(\C)C(=O)NCCN1C2=NC[C@@H](Cc3ccccc3)N2C[C@@H]1Cc1ccc(OC)cc1 | 40 | . | .
C#CCOCCOCCOCCNc1nc(N2CCN(C(=O)CCCCCCCCCCNC(=O)[C@H](CCCCN)n3cc(CCO)nn3)CC2)nc(N2CCN(C(=O)CCCCCCCCCCNC(=O)[C@H](CCCCN)n3cc(CCO)nn3)CC2)n1 | 64 | . | .
CCC(C)(C)c1ccc(OCCCC[n+]2ccccc2)c(C(C)(C)CC)c1 | 51 | . | .
O=C(CN1CCN(Cc2ccccc2)CC1)Nc1cccc(S(=O)(=O)N2CCCCCC2)c1 | -174* | 10 | 15
SMILES | Apaf-1 act | Rh110 interf act | Apaf-1 act conf | others
CSc1nncc(/C(C)=N\Nc2ccccc2)n1 | 70 | . | .
COC(=O)CCCC1=CC2=C(c3ccccc3)C(=O)C(C)(OC(=O)C3CCCC3)C(=O)C2=CN1CC(C)C (centres undefined) | 41 | . | .
COc1ccc(S(=O)(=O)Nc2ccc(S(=O)(=O)N3CCOCC3)cc2)cc1 | -64* | -6 | 8
COc1ccc(CCN2CCC(Nc3nc4ccccc4n3Cc3ccc(F)cc3)CC2)cc1 | 56 | . | .
c1csc(Cc2nn3c(-c4n[nH]c5c4CCC5)nnc3s2)c1 | 41 | . | .
CC(C)n1ncc2c(C(=O)Nc3ccc(S(N)(=O)=O)cc3)cc(C3CC3)nc21 | 75 | . | .
CN1CCN(CCCNC(=O)c2cc3c(-c4ccc(Cl)cc4)nn(C)c3s2)CC1 | 43 | . | .
CCN1CCN(S(=O)(=O)c2ccc(Cl)c(C(=O)N(C)Cc3cccs3)c2)CC1 | 58 | . | .
CSc1ncc(CN2CCc3c([nH]c4ccccc34)C2c2cccc(O)c2)cn1 (centres undefined) | -158* | -4 | 14
COc1ccc(-c2cc(C)no2)cc1S(=O)(=O)N1CCOc2ccccc21 | -425* | 9 | 14

Screens as filed in PubChem.
